MC4R ag barr: MC4R agonists recruiting beta-arrestin, primary screen, cell-based, luminescence, agonist arm of biased-ligand search; Melanocortin receptor 4 (Homo sapiens), P32245; U2OS MC4R beta-arrestin complementation; percent of melanotan II response, DMSO zero; activation, % at 8.9 µM; 360,000 tested, 0.98% active;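 active = activation above a per-plate cutoff, the mean activation of sample wells on that plate plus 3 SD, cut at about 8% in these data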
Target sequence (P32245 whole entry, looked up): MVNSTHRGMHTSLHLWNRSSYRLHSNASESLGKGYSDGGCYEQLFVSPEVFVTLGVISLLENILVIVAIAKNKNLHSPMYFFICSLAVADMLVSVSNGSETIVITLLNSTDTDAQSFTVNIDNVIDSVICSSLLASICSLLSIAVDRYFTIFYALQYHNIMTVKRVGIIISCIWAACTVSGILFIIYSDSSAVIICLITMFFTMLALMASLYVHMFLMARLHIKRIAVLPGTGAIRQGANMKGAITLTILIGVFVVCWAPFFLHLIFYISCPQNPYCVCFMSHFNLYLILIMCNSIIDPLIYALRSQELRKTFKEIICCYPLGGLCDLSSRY
MC4R antagonist: MC4R antagonists of cAMP signaling, primary screen, cell-based, TR-FRET, antagonist arm of biased-ligand search | inhibition, % at 6.5 µM | AID 540295, 2011 | Melanocortin receptor 4 (Homo sapiens), P32245 | 360,000 tested, 0.48% active | MC4R-expressing cells, MTII-stimulated cAMP, LANCE TR-FRET;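 active = inhibition above its plate's cutoff, the mean of tested wells on that plate plus 3 SD, cut at about 29% in these data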;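 note: 0% = Melanotan II alone and 100% = Melanotan II plus saturating MCL0020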
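Material: U2OS-MC4R stable cell line | Reagent: Melanotan II challenge after compound preincubation | Doses: One concentration, 6.5 µM nominal | Incubation: 30-min compound preincubation, 1-h Melanotan II challenge, 1-h detection, room temperature | Signal: TR-FRET cAMP assay | Replicates: One well per compound, no replicates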
NTR1 agonist: agonists of human NTR1, primary screen, imaging, U2OS cells, beta-arrestin-GFP, high content. 330,000 tested, 0.17% active. Neurotensin receptor type 1 (Homo sapiens), P30989. activation, % at 20 µM. NTR1-U2OS beta-arrestin-GFP spot imaging, agonist mode;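 active = activation at or above 40% of the spot to cytoplasm intensity ratio, with at least 20 cells analyzed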;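 note: 0% = DMSO without peptide and 100% = 100 nM NTR1 peptide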
Target sequence (P30989 whole entry, looked up): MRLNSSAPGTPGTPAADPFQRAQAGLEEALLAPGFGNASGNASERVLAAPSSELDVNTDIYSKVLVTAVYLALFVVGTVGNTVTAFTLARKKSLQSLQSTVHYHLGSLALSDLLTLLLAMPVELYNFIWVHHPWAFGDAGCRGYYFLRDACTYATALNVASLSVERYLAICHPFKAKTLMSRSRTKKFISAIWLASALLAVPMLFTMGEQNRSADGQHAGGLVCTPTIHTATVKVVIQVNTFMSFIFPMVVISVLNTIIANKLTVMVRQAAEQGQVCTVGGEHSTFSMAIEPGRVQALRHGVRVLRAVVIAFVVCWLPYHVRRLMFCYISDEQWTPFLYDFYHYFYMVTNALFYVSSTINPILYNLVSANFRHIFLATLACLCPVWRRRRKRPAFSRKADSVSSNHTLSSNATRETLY
NOD2 RIPK2 PPI: NOD2-RIPK2 binding disruptors in cells, primary screen, fluorescence, CHO cells, BLA complementation. Receptor-interacting serine/threonine-protein kinase 2 (Homo sapiens), O43353. CCF4 ratio. inhibition, % at 4.98 µM. 360,000 tested, 0.38% active. AID 624267, 2012; in the data active = inhibition above about 21%;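 note: 0% = vehicle only and 100% = reference blocker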
TLR9-MyD88 block: inhibitors of TLR9-MyD88 association in cells, primary screen, cell-based, CHO, BLA complementation, fluorescence; CCF4 FRET ratio; Toll-like receptor 9 (Homo sapiens) + Myeloid differentiation primary response protein …; inhibition, % at 4.98 µM; 340,000 tested, 0.21% active;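 active = inhibition above the mean over all tested compounds plus 3 SD, cut at about 21% in these data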;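 note: 0% = DMSO only wells and 100% = clavulanate BLA inhibitor control wells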
TLR4-MyD88 BLA: inhibitors of TLR4-MyD88 association in cells, primary screen, cell-based, HeLa CL3-4, BLA complementation, FRET ratio; AID 861, 2007; HeLa CL3-4 TLR4/MyD88 BLA complementation; 200,000 tested, 0.18% active; inhibition, % at 8.4 µM; Toll-like receptor 4 (Homo sapiens) + Myeloid differentiation primary response protein …; in the data active = inhibition above about 25%;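 note: 0% = vehicle and 100% = reference inhibitor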
MC4R barr conf: MC4R beta-arrestin agonists, retest, confirmation, cell-based, luminescence, U2OS; U2OS MC4R beta-arrestin recruitment; scaled DMSO 0%, Melanotan II 100%; shares compounds with MC4R ag barr; activation, % at 8.9 µM; 2,400 tested, 31% active;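 active = mean activation across replicates above the hit cutoff set in the earlier primary screen, cut at about 8% in these data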
MOR-DOR barr ag: agonists of MOR-DOR heterodimerization, counter-screen for MC4R biased agonist project, cell-based, luminescence; shares compounds with MC4R ag barr; U2OS PathHunter beta-arrestin, beta-gal luminescence; percent of deltorphin B response, DMSO zero; activation, % at 9.2 µM; 2,400 tested, 5.8% active; AID 602194, 2012;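 active = mean activation across replicates exceeds the hit threshold derived in the earlier primary screen, cut at about 18% in these data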;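 note: 100% = deltorphin B at 0.9 µM final and 0% = DMSO alone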
The depositor's hits bear a star; . = no result shown. Most compounds without a hit are left out; they make up all but 1.9% or so of the library.

SMILES | MC4R ag barr | MC4R antagonist | NTR1 agonist | NOD2 RIPK2 PPI | TLR9-MyD88 block | TLR4-MyD88 BLA | MC4R barr conf | MOR-DOR barr ag
O=C(Nc1ccc2oc(-c3ccncc3)nc2c1)c1ccccc1 | -0.1 | -2.0 | -0.1 | -11.5 | 5.8 | -2.0 | . | .
O=C(c1ccc(S(=O)(=O)N2CCCC2)cc1)N(c1ccc(F)cc1)C1C=CS(=O)(=O)C1 (stereo not drawn) | -2.1 | 10.2 | 0.1 | 1.8 | -7.9 | . | . | .
Oc1cccc(C(O)CNCc2ccc(OCc3ccc(Cl)cc3Cl)cc2)c1 (stereo not drawn) | 13.8* | 0.0 | 5.4 | 8.1 | 2.0 | -7.8 | 27.2* | 15.3
CCN(C(=O)COC(=O)c1ccc2[nH]c3c(c2c1)CCCC3)C1CCS(=O)(=O)C1 (stereo not drawn) | 0.4 | 0.1 | 2.4 | -10.5 | 10.0 | -7.0 | . | .
COc1cc2c(-c3ccc(O)cc3)nc3c(c(C)nn3-c3ccccc3)c2cc1OC | 10.1* | 3.2 | . | 3.4 | 8.4 | -2.4 | 2.2 | 1.9
CC1ON=C(c2ccccn2)N(Cc2ccc(S(C)(=O)=O)cc2)C1=O (stereo not drawn) | -0.2 | 6.7 | . | 2.5 | . | . | . | .
COc1ccc(CNC(=O)CCCCCn2c(SCC#N)nc3cc4c(cc3c2=O)OCO4)cc1 | 19.3* | 8.3 | 4.2 | 3.7 | 1.6 | -8.1 | -1.5 | 3.4
CCc1ccc(C2NC(=S)NC3=C2C(=O)N(c2ccccc2OC)C(c2ccc(CC)cc2)N3)cc1 (stereo not drawn) | 17.9* | 4.8 | 19.3 | 2.5 | 7.3 | -6.5 | 13.9* | 4.0
O=C(N/N=C/c1ccc(F)cc1)c1cc(-c2ccccn2)nc2ccccc12 | 15.5* | 0.3 | 9.3 | -8.9 | 7.0 | . | -0.1 | 11.4
C1CCC(C(CC2CCCCN2)C2CCCCC2)CC1 (stereo not drawn) | 10.7* | 13.7 | 25.1 | 1.2 | 2.5 | 6.9 | 11.5* | 13.1
O=C(COC(=O)C1CCCN1C(=O)C12CC3CC(CC(C3)C1)C2)c1ccc(Br)cc1 (stereo not drawn) | 13.6* | 0.1 | 6.5 | -10.6 | 1.6 | -15.2 | 5.2 | 3.4
CCCNc1c(NS(=O)(=O)c2ccc(C(C)(C)C)cc2)c(=O)oc2ccccc12 | 11.0* | 5.3 | 3.2 | -4.9 | 2.2 | . | 1.9 | 5.6
CCC(=O)N(Cc1ccco1)c1nc(-c2cc(OC)ccc2OC)cs1 | 9.7* | -2.5 | 8.5 | 7.6 | 3.4 | 6.9 | 9.1* | 5.3
N#Cc1ccc(-c2ccc(OCC(=O)NCC(=O)Nc3ccc(F)c(F)c3F)cc2)cc1 | 18.0* | 10.8 | 1.1 | -32.1 | 6.3 | -9.9 | -0.5 | 7.7
COc1ccc(-n2c(=O)c3c4c(sc3n3c(C)nnc23)CCCC4)cc1 | . | . | . | . | . | -8.6 | . | .
C=C(C)c1cccc(C(C)(C)NC(=O)N(Cc2ccccc2)Cc2ccco2)c1 | 17.4* | 0.6 | 0.5 | 7.7 | 2.0 | 3.4 | -0.6 | 5.3
CC/C(=N/Nc1cccc(Cl)c1)c1cnnc(SC)n1 | 0.4 | -6.7 | 4.8 | 4.0 | -9.5 | 11.5 | . | .
O=C(Nc1nnc(SCc2ccc(F)cc2)s1)c1ccco1 | -0.9 | 0.4 | 1.9 | -6.5 | 3.1 | 15.6 | . | .
CCOc1ccc(C(=O)NC(=S)Nc2ccccc2N2CCCCC2)cc1[N+](=O)[O-] | -1.1 | 11.7 | 1.3 | 6.7 | -7.0 | -4.8 | . | .
O=C(CSCc1ccc(Cl)cc1)Nc1ccc(-c2nnc(-c3ccccc3)o2)cc1 | 9.9* | -1.6 | 0.6 | -10.5 | -5.8 | -1.9 | 1.8 | 1.8
CCCc1c(C(=O)NNc2ccc(C)cc2)cnn1-c1ccccc1 | -2.0 | -0.8 | 0.7 | -1.2 | 2.2 | . | . | .
O=C(Nc1cccc(-c2cnc3ccccc3n2)c1)c1ccco1 | -1.0 | 19.2 | 0.9 | -13.3 | -0.9 | 8.5 | . | .
COc1ccc(-c2ccc(/C=C3/C(=N)N4C=CSC4=NC3=O)o2)c([N+](=O)[O-])c1 | 19.8* | -3.5 | . | 2.4 | -4.2 | 0.7 | 2.6 | 2.4
CNC(=O)/C(C#N)=C/c1ccc(-c2nc3ccccc3s2)o1 | 38.1* | -9.2 | -0.1 | -9.8 | . | . | 0.6 | 4.8
COC12CC(=O)C(C(C)=O)=C(O)C1(C)c1c(O)c(C)c(O)c(C(C)=O)c1O2 (stereo not drawn) | 2.3 | 2.6 | . | -15.3 | . | . | . | .
SMILES | MC4R ag barr | MC4R antagonist | NTR1 agonist | NOD2 RIPK2 PPI | TLR9-MyD88 block | TLR4-MyD88 BLA | MC4R barr conf | MOR-DOR barr ag
COc1cccc(NC(=O)COC(=O)C2=NN(c3ccccc3)C(=O)CC2)c1 | -2.1 | 0.1 | -0.5 | -6.7 | 0.4 | . | . | .
CC(/C=C1\SC(=S)N(NC(=O)c2cccc(O)c2)C1=O)=C\c1ccccc1 | 9.8* | 9.8 | 6.7 | 1.6 | 11.3 | 11.1 | 1.9 | 5.3
CNC(=S)N/N=C/c1cc(Br)c(OCc2ccncc2)c(OC)c1 | -0.6 | 0.5 | 1.6 | 3.7 | 4.5 | . | . | .
CCOc1cc(/C=N/NC(N)=O)cc(Br)c1OCc1ccccc1 | 2.1 | -1.0 | 0.5 | -8.3 | -1.6 | . | . | .
COc1ccc(C=O)cc1COc1ccc(C)cc1[N+](=O)[O-] | -2.7 | -23.8 | 0.7 | 6.4 | -1.1 | 7.5 | . | .
Cc1ccc(NC(=O)COC(=O)c2cccc(N3C(=O)c4ccccc4C3=O)c2)cc1 | 2.2 | 4.5 | 3.8 | -13.2 | 6.5 | . | . | .
COc1cc(/C=N/NC(=O)c2cccnc2)ccc1OS(=O)(=O)c1ccc(F)cc1 | -0.4 | 2.4 | 0.1 | 0.7 | -0.7 | -1.3 | . | .
CCOc1ccc(S(=O)(=O)Nc2ccc(C(=O)NN)cc2)cc1 | 1.0 | 18.1 | -1.3 | -10.4 | -0.2 | . | . | .
CCOc1ccc2nc3cc(NCc4ccc(OC)cc4)ccc3c(N)c2c1 | 12.8* | 18.8 | 0.8 | 0.1 | -7.6 | . | 15.0* | 14.9
O=C1N/C(=N\N=C\c2cccs2)SC1Cc1ccc(Cl)c(Cl)c1 (stereo not drawn) | 10.1* | 3.6 | 3.0 | -11.0 | 5.5 | -4.4 | -2.5 | 4.0
CCN(C)C1CN(Cc2cn(Cc3ccc(F)cc3)nn2)S(=O)(=O)C1 (stereo not drawn) | . | . | . | -2.5 | . | . | . | .
